Data as given in the RNAGym collection of RNA variant scans (doi:10.1126/science.aae0568).
Fewer inactive variants are shown than the library holds.

B1: tRNA (parent)
chain: GUUCCGUUGGCGUAAUGGUAACGCGUCUCCCUCCUAAGGAGAAGACUGCGGGUUCGAGUCCCGUACGGAACG

Variants of: B1
Test: yeast fitness relative to wild type (ratio to wild type); higher = fitter; tRNA-Arg(CCU), competitive growth, 37 C, YPD
In short: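 Amplicons of the tRNA-Arg(CCU) gene were sequenced, 100-nucleotide paired-end, from the start population and from each end population of a pooled yeast competition. The competition, in six parallel replicates, lasted 24 hours in YPD at 37°C. Fitness relative to wild type was calculated from changes in genotype frequencies. Genotypes had to have ≥ 100 starting reads, and estimates < 0.5 were set to 0.5.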

First: GUUCCGUUGGCGUAAUGGUAAGGCGUCUCCCUCCUAAGGAGAAGACCGCGGGGUCGAGUCCCGUACGGAACG [C22G U47C U53G]
Second: GUUCCGUUGGCGUAAUGGUAAUGCGUCUCCCUCCUUAGGAGAAGACUGCGGGUUCAAGUCCCGUAUGGAACG [C22U A36U G56A C66U]
The yeast fitness of the first is higher: 0.551 for the first, at most 0.5 for the second.

First: GUUCCGUUGGCGUAAUGGUAAUGCGUCUCCCUCCUAGGGAGAAGUCUGCGGAUCCGAGUCCCGUACGGAACG [C22U A37G A45U G52A U54C]
Second: GUUCCGUUGGCGUAAUGGUAAGGCGUCUCCCUCCUAAGGAGAAGACUGCGGGUUCGAGUCCCAUAUGGAACG [C22G G63A C66U]
The yeast fitness of the first is lower: at most 0.5 for the first, 0.593 for the second.

GUUCCGUUGGCGUAAUGGUAAUGCGUCUCCCUCCUACGGAGAAGACUGCGGCUUCGAGUCCUGUACGGAACG [C22U A37C G52C C62U] and GUUCCGUUGGCGUAAUGGUAAGGCGUCUCCCUCCUAAGGAGAAGACUGCGGGAUCGAGUCCCGUACGCAACG [C22G U53A G68C] cannot be ordered by yeast fitness: at most 0.5 for the first, at most 0.5 for the second.

Compared with GUUCCGUUGGCGUAAUGGUAAGGCGUCUCCCUCCUAAGGAGAAGACUGCGGGUUCGAGUCCCGUACAGAACG [C22G G67A], GUUCCGUUGGCGUAAUGGUAAGGCGUCUCCCCCCUAGGGAGAAGACUGCGGGUUCGAGUCCCGUACGGAACG [C22G U32C A37G] is lower in yeast fitness: 0.819 for the first, 0.559 for the second.

GUUCCGUUGGCGUAAUGGUAAGGCGUCACCGUCCUAAGGAGAAGACUGCGGGUUAGAGUCCCGUACGGAACG [C22G U28A C31G C55A] and GUUCCGUUGGCGUAAUGGUAAGGCGUCUCCCUCCUAAGCAGAUAACCGCGGGUUCGACUCCCGUACGGAACG [C22G G39C A43U G44A U47C G58C] cannot be ordered by yeast fitness: at most 0.5 for the first, at most 0.5 for the second.

Going from GUUCCGUUGGCGUAAUGGUAAGGCGUCUCCCUCCUAAGGAGAAGACUGCGGGUUCGACUCACGUACGGUACG [C22G G58C C61A A69U] to GUUCCGUUGGCGUAAUGGUAAGGCGUCUCCCUCCUAAGCAGAAGACUGCGGGUUCGAGGCCCGUAUGGAACG [C22G G39C U59G C66U], the yeast fitness rises from at most 0.5 to 0.504.

First: GUUCCGUUGGCGUAAUGGUAAUGCGUCUCCCUCCUAUGGAGAAGACUGCGGGUUCGAAUCCCGUACGGCACG [C22U A37U G58A A69C]
Second: GUUCCGUUGGCGUAAUGGUAAGGCGUCUCCCUCCUAAGGAGAAGACCGCGGGUUCGAGUCCCGUACGGAUCG [C22G U47C A70U]
The yeast fitness of the first is lower: at most 0.5 for the first, 0.722 for the second.

Compared with GUUCCGUUGGCGUAAUGGUAAGGCGUCUCCCUCCUAAGCAGAAGACUGCCGGUUCGAGUCCCGUACGGAACG [C22G G39C G50C], GUUCCGUUGGCGUAAUGGUAAUGCGUCUCCCUCCUACGGAGAAGACUGCGGGUUCGAGUCCCGUACGGAACG [C22U A37C] is higher in yeast fitness: at most 0.5 for the first, 0.593 for the second.

Compared with GUUCCGUUGGCGUAAUGGUAAUGCGUCUCCCUCCUAUGGAGAAGACUGCGGGUUCGAGUCCCGUACGGAACG [C22U A37U], GUUCCGUUGGCGUAAUGGUAAUGCGUCUCCCUCCUAGGGAGAAGACUCCGGGUUUGAGUCCCGUACGGAACG [C22U A37G G48C C55U] is lower in yeast fitness: 0.694 for the first, 0.64 for the second.

Going from GUUCCGUUGGCGUAAUGGUAAGGCGUCACCCUCCUACGGAGCAGAAUGCGGGUUCGAGUCCCGUACGGAACG [C22G U28A A37C A42C C46A] to GUUCCGUUGGCGUAAUGGUAAGGCGUCUCCCUCCUAAGGAGAAGACUGCGGGUUCGAGUCCCGCACGCAACG [C22G U64C G68C], the yeast fitness rises from at most 0.5 to 0.623.

Going from GUUCCGUUGGCGUAAUGGUAAUGCGUCUCCCUCCUAGGGAGAAGUCUGCGGAUUCGAGUCCGGUACGGAUCG [C22U A37G A45U G52A C62G A70U] to GUUCCGUUGGCGUAAUGGUAAUGCGUCUCCCUCCUCAGGAGAAGACUGCGGGUUCGAGUCCCGUACGGAACG [C22U A36C], the yeast fitness rises from at most 0.5 to 0.616.

First: GUUCCGUUGGCGUAAUGGUAAUGCGUCUCCCUCCUUAGGAGAAGACUGCGGGUUCGAGUCCCGUACGGAACG [C22U A36U]
Second: GUUCCGUUGGCGUAAUGGUAAGGCGUCACCGUCCUAAGGAGAAGGCUGCGGGUUAGAGUCCCGUACGCAACG [C22G U28A C31G A45G C55A G68C]
The yeast fitness of the first is higher: 0.591 for the first, at most 0.5 for the second.

Going from GUUCCGUUGGCGUAAUGGUAAUGCGUCUCCCUCCUCAGGAGAAGACUGCGGGUCCGUGUCCCGUACGGAACG [C22U A36C U54C A57U] to GUUCCGUUGGCGUAAUGGUAAGGCGUCUCCCACCUAAGGAGAAGACUGCGGGUUCGAGUACCGUACGGCACG [C22G U32A C60A A69C], the yeast fitness rises from at most 0.5 to 0.619.

Compared with GUUCCGUUGGCGUAAUGGUAAGGCGUCUCCCUCCUAAGGACAAGACUGCGGGUUCGAGUCCCGUACGGAACG [C22G G41C], GUUCCGUUGGCGUAAUGGUAAUGCGUCUCCCUCCUAUGGAGAAGACUGAGGGUUCGAGUCCUGUACGGAACG [C22U A37U C49A C62U] is lower in yeast fitness: 0.814 for the first, 0.598 for the second.

GUUCCGUUGGCGUAAUGGUAAUGCGUCUCCCUCCUAUGGAGAAGACUGCGGGGUCGAGUCCCGUACGGAACG [C22U A37U U53G] and GUUCCGUUGGCGUAAUGGUAAGGCGUCACCCUCCUAAGGAGAAGACUGCGGGUUCGAGUCCCGUACCGAACG [C22G U28A G67C] cannot be ordered by yeast fitness: at most 0.5 for the first, at most 0.5 for the second.

Compared with GUUCCGUUGGCGUAAUGGUAAGGCCUCUCCCUCCUAAGGAGAGGACUGCGGGUUCGAGUCCCGUACGGAACG [C22G G25C A43G], GUUCCGUUGGCGUAAUGGUAAUGCGUCUCCCUCCUCAGGAGAAGACUGCGGGUUCGAGUGCCGUACGGAACG [C22U A36C C60G] is lower in yeast fitness: 0.584 for the first, at most 0.5 for the second.

GUUCCGUUGGCGUAAUGGUAAGGCGUCUCCCUCCUAAGGAGAAGACUGCCGGUUGGAGUCCCGUACGGAACG [C22G G50C C55G] and GUUCCGUUGGCGUAAUGGUAAGGCGCCUCCCUUCUAUGGCGAAGACUGCGGGUUCGAGUCCCGUACGGAACG [C22G U26C C33U A37U A40C] cannot be ordered by yeast fitness: at most 0.5 for the first, at most 0.5 for the second.

GUUCCGUUGGCGUAAUGGUAAGGCGUCUCCCUCCUAAGGAGAAGACUGCGGGUUCGAGUCCCGUACCGCACG [C22G G67C A69C] and GUUCCGUUGGCGUAAUGGUAAUGCGUCUCCCUCCUCGGGAGAAGACUGCGGGUUCGAGUCCCGUGCGGAACG [C22U A36C A37G A65G] cannot be ordered by yeast fitness: at most 0.5 for the first, at most 0.5 for the second.

First: GUUCCGUUGGCGUAAUGGUAAGGCGUCUCCCUCCUAAGGAGAAGACUGCGGGUUCGAGACCCGUAAGGAACG [C22G U59A C66A]
Second: GUUCCGUUGGCGUAAUGGUAAGGCGUCUCCCUCCUAAGGAGAAGACUGCGGGCUCGAGUCCCGUCCGGAACG [C22G U53C A65C]
The yeast fitness of the first is lower: 0.554 for the first, 0.558 for the second.
